This is a sample that favours compounds with a hit; in the whole collection about 2.6% have one here.
LMPTP inh: LMPTP phosphatase inhibitors, primary screen, biochemical, fluorescence intensity, uHTS; Low molecular weight phosphotyrosine protein phosphatase (Homo sapiens), P24666; actives 0.22% (n = 360,000); recombinant LMPTP-A, OMFP fluorogenic substrate; inhibition, % at 20 µM;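 active = compounds that cut the enzyme signal by at least half of the control window in the single-dose screen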;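 note: plate controls were DMSO wells with enzyme plus substrate for no effect and substrate without enzyme for full effect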
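test system = LMPTP-A | amount = 0.625 nM LMPTP-A final | reagent = fluorogenic phosphatase substrate OMFP at 400 µM final | incubation = 50 min at room temperature | benchmarks = no-enzyme low control, uninhibited high control | medium = Bis-Tris pH 6.0, DTT, detergent | signal = fluorescence intensity of OMFP turnover product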
STEP inh: STEP phosphatase inhibitors, primary screen, biochemical, fluorescence intensity, uHTS. Tyrosine-protein phosphatase non-receptor type 5 (Homo sapiens), P54829. recombinant STEP, OMFP fluorogenic substrate. inhibition, % at 20 µM. actives 0.25% (n = 360,000). AID 588621, 2011;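 active = inhibition at 20 µM, scaled per plate between control wells, above about 37%, limit read from the data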;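 note: 0% = DMSO with enzyme and substrate and 100% = substrate only without enzyme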
Target sequence (P54829 whole entry, looked up): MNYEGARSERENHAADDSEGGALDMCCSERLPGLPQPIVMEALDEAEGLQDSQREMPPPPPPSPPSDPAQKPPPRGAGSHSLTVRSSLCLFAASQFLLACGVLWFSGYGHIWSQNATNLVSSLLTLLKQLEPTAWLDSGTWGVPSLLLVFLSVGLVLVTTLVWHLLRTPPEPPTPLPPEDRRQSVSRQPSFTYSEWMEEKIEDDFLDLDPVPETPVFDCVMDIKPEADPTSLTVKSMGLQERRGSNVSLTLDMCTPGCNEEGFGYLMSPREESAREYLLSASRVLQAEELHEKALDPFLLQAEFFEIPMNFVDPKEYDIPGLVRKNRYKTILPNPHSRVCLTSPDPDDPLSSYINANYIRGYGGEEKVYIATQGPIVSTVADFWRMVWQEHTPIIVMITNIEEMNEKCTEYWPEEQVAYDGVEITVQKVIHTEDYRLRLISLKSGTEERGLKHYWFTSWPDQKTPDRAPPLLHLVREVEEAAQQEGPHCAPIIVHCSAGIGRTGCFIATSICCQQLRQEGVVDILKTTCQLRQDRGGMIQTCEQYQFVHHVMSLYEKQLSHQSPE
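medium = Bis-Tris buffer pH 6.0, 2.5 mM DTT, 0.005% Tween 20 | test system = STEP (striatal-enriched tyrosine phosphatase) enzyme, cell-free | measure = normalized % inhibition | compound dosing = 20 µM, 1% DMSO | also added = 25 µM OMFP | schedule = reaction 20 min, ambient temperature | measured by = fluorescence read at 480 nm ex / 540 nm em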
NadD inh: inhibitors of S. aureus NadD, primary screen, biochemical, colorimetric, uHTS; inhibition, % at 20 µM; AID 602399, 2012; purified NadD enzyme, colorimetric absorbance read-out; Nicotinate-nucleotide adenylyltransferase NadD (Staphylococcus aureus N315); actives 0.78% (n = 360,000); in the data active = inhibition above about 26%
Scp1 inh: Scp-1 phosphatase inhibitors, primary screen, biochemical, colorimetric, uHTS. Recombinant Scp1, phosphopeptide, malachite green phosphate absorbance. inhibition, % at 20 µM. actives 0.88% (n = 340,000). AID 493091, 2011;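 active = inhibition above about 50% at 20 µM, limit read from the data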;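 note: plate controls were DMSO wells with enzyme for no effect and wells lacking enzyme for full effect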
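Test system: SCP-1 catalytic domain; Buffer or medium: Acidic Tris acetate buffer with magnesium and detergent; Also added: Phosphorylated 17-residue peptide substrate; Compound: single 20 µM dose, 1% DMSO; Schedule: enzyme reaction 45 min at room temperature, colour 5 min, stabilisation 30 min; Signal: Phosphate-binding colour reagent, absorbance read at 630 nm.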
rCAG binder: binders of r(CAG) RNA repeats, primary screen, biochemical, fluorescence. inhibition, % at 3 µM. actives 1.3% (n = 370,000). r(CAG) RNA repeat, TO-PRO-1 dye displacement fluorescence;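 active = inhibition above the plate cutoff, the mean of all test compounds on that plate plus 3 SD, cut at about 35% in these data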;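 note: 0% = DMSO alone and 100% = 100 µM mitoxantrone as full dye displacement; higher means more dye released from RNA so lower well fluorescence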
Scp1 confirm: Scp-1 phosphatase inhibitors, retest, confirmation, biochemical, colorimetric, single concentration. shares compounds with Scp1 inh. recombinant SCP-1 catalytic domain, phosphate release, malachite green absorbance. inhibition, % at 20 µM. actives 61% (n = 2,500). AID 540281, 2011;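 note: plate controls were DMSO with enzyme for no effect and buffer wells lacking enzyme for full effect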
Scp-1 MG ctr: colorimetric readout interference by compounds, confirmation, artefact control for Scp-1 inhibitor project, biochemical, single concentration | apparent inhibition (interference), % at 20 µM | Colorimetric interference counterscreen, malachite green absorbance 630 nm | shares compounds with Scp1 inh | 2,500 tested, under 10 active;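 note: compounds added after enzyme reaction finished so only phosphate colour detection is probed; plate controls were DMSO wells with completed Scp-1 reaction for no effect and substrate wells lacking enzyme for full effect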
Scp1 DSF: Scp-1 binding by thermal shift, confirmation, orthogonal assay for Scp-1 inhibitor project, biophysical, differential scanning fluorimetry; shares compounds with Scp1 inh; actives 25% (n = 1,500); AID 540329, 2011; thermal shift relative to vanadate control, % at 40 µM; Recombinant SCP1, Sypro Orange thermal shift Tm;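 active = substances whose mean melting-temperature shift, as a percentage of the reference inhibitor's shift, reaches about 5.3%, limit read from the data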;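 note: 0% = Tm of DMSO wells and 100% = Tm with sodium orthovanadate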
STEP conf: STEP phosphatase inhibitor hit confirmation, biochemical, fluorescence intensity, single concentration | actives 32% (n = 520) | recombinant STEP, OMFP fluorogenic substrate | shares compounds with STEP inh | inhibition, % at 20 µM; call rule not given here;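 note: 0% = enzyme with substrate plus DMSO and 100% = substrate without enzyme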
Active calls of the source: *; nt = no result given.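 Rule for the calls, unless noted: active = inhibition of at least 30% at 20 µM; inactive = the rest.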

SMILES	LMPTP inh	STEP inh	NadD inh	Scp1 inh	rCAG binder	Scp1 confirm	Scp-1 MG ctr	Scp1 DSF	STEP conf
O=C(c1cccnc1Cl)N1CCC(Oc2cccnc2)CC1	nt	nt	nt	nt	0.5	nt	nt	nt	nt
COc1ccc(NC(=O)NNC(=O)c2ccc(-c3ccccc3)cc2)cc1	29.5	40.0*	-1.9	88.4*	8.3	45.8*	-14.0	-15.3	21.0
CC(=O)Oc1ccc(/C=N\NC(=O)c2cc3c(ccc4ccccc43)o2)cc1	30.4	90.1*	5.8	91.6*	1.6	68.8*	-17.5	-17.2	5.1
O=C(O)CSc1sc(=S)sc1SCC(=O)O	0.6	58.3*	0.6	75.7*	-1.0	10.0	-11.5	nt	13.7
O=C1Nc2ccc(Br)cc2C1(O)c1ccccc1 (stereo not drawn)	-0.2	-1.0	3.0	-6.5	-0.5	nt	nt	nt	nt
Cc1cc(C)c(NC(=O)CN(C)S(=O)(=O)c2ccc3c(c2)n(C)c(=O)c(=O)n3C)c(C)c1	-0.5	-0.9	4.3	-6.3	0.1	-18.1	-14.2	nt	nt
COc1cc(C(=O)NC2CCCCN(C(C)C)C2=O)cc(OC)c1OC (stereo not drawn)	nt	nt	nt	nt	0.7	nt	nt	nt	nt
CCCCn1c(N)c(-c2nc3ccccc3o2)c2c([N+](=O)[O-])nn(C)c(=O)c21	54.6*	57.8*	3.1	93.1*	1.5	68.1*	-8.2	2.7	22.9
O=C(CN1CCC(NC(=O)Nc2ccc(Cl)cc2)CC1)Nc1ccc2c(c1)OCCO2	nt	nt	nt	nt	5.2	nt	nt	nt	nt
COc1cccc2cc(C(=O)NNC(=O)c3ccc(Br)cc3)c(=O)oc12	44.3	81.8*	0.4	98.6*	4.2	55.3*	-13.1	0.4	0.0
N=C1S/C(=C\c2ccc(O)cc2)C(=O)N1c1ccc(F)cc1	69.1*	78.5*	5.4	77.5*	nt	51.9*	-12.6	18.6*	12.1*
CC(=O)N1CCOc2ccc(S(=O)(=O)NCc3ccc(F)cc3)cc21	22.4	73.0*	0.1	61.8*	1.6	50.0*	-16.1	-8.9	30.1*
Cc1ccc(S(=O)(=O)c2c(N)n(CCCO)c3nc4ccccc4nc23)cc1	3.7	-3.7	1.7	-0.4	4.2	nt	nt	nt	nt
COc1cccc(Nc2c(Nc3cccc(OC)c3)c(=O)c2=O)c1	78.0*	97.1*	6.5	92.2*	2.8	68.2*	-10.9	1.9	22.8
CCc1nnc(NC(=O)c2cc(S(=O)(=O)N(CC)CC)ccc2Cl)s1	0.0	-1.9	-5.5	-6.5	2.5	nt	nt	nt	nt
CC(C)C[C@@H](CN1C(=O)C(=O)NC[C@@H]1CC(C)C)NC(=O)Cc1ccccc1	0.1	1.2	-2.1	-3.0	-7.1	-8.1	-8.4	nt	nt
O=C(N/N=C/c1ccoc1)c1cc(O)cc(O)c1	35.4	60.9*	4.3	63.5*	11.3	58.0*	-16.2	4.4	98.1*
CCOC(=O)N1CCN(C(=O)c2cc(-c3ccc(OCC)cc3)nc3ccccc23)CC1	0.7	9.0	-3.1	-6.2	-1.1	nt	nt	nt	nt
CCOC(=O)Cc1nc(N2CCN(C=O)CC2)c2c(C)c(C(=O)OCC)sc2n1	nt	nt	nt	nt	5.8	nt	nt	nt	nt
C=CCCC(=O)N(Cc1ccccc1)c1ccccc1C(=O)Nc1cc(OC)ccc1OC	nt	nt	nt	nt	3.5	nt	nt	nt	nt
CCOC(=O)c1ccc(NC(=O)CSc2nnc(-c3cc(-c4ccccc4)n[nH]3)n2N)cc1	nt	nt	nt	nt	12.4	nt	nt	nt	nt
CCc1ccc(OCC(=O)Nc2ccc(-c3nc4ccccc4o3)c(O)c2)cc1	38.9	66.5*	2.5	100.1*	-2.3	73.3*	-21.4	-0.6	19.0*

Screening data (PubChem)
